Screening data from PubChem BioAssay.
Only some compounds are listed: those with a hit (about 4.5% of all), similar ones and a draw of the others.
MrgX1 antagonist – antagonists of human MrgX1 receptor, primary screen, HEK293 cells, Fluo-4 calcium flux; B-score at 10 µM; AID 588676, 2011; 1.3% of 310,000 active; Mas-related G-protein coupled receptor member X1 (Homo sapiens), Q96LB2; BAM8-22 antagonism; hits give low values;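 active means calcium-response B-score plate-corrected more than 3 library SD below zero, starting fluorescence within 5 deviations, no agonist response on first addition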;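 further: peak minus trough fluorescence over baseline after final BAM8-22 challenge near maximal dose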
Target sequence (Q96LB2 whole entry, looked up): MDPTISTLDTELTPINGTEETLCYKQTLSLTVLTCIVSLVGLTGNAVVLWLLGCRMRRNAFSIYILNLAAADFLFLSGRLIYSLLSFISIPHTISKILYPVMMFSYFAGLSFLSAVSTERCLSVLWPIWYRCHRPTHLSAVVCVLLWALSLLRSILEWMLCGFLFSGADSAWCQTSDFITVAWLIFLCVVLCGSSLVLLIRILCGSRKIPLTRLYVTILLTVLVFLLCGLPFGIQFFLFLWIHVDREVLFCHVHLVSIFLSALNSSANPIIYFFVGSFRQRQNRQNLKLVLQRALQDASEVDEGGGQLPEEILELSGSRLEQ
RGS4 inh – RGS4 inhibitors, primary screen, cell-based, HEK293 M3R inducible RGS4, calcium flux | Regulator of G-protein signaling 4 (Homo sapiens), P49798 | B-score at 10 µM | Fluo-4 calcium flux; hits give high values; triggered by carbachol at its EC20 | 0.45% of 310,000 active | AID 463165, 2010;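 active means B-score, a plate-corrected calcium signal, over three deviations above library mean, with baseline fluorescence within five deviations of library mean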;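 further: RGS4 expression induced by doxycycline in cells with stable M3 receptor; B-score is computed from the integrated fluorescence ratio over baseline after carbachol; higher B-score means a larger calcium signal and so more RGS4 inhibition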
MrgX1 agonist – agonists of human MrgX1 receptor, primary screen, HEK293 cells, Fluo-4 calcium flux. AID 588627, 2011. B-score at 10 µM. 0.44% of 310,000 active. Fluo-4 calcium fluorescence, agonist mode; hits give high values;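 active means calcium response B-score plate-corrected fluorescence ratio at least 3 library SD, with starting fluorescence B-score inside 5 SD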
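Material: MrgX1-expressing HEK293 cells / Dosing: compound as first of three additions / Incubation: overnight seeding, then 1 h dark dye loading / Signal: Fluo-4 NW calcium fluorescence / Evaluation: B-scored fluorescence response ratio / Benchmarks: positive and negative control wells on each plate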
RGS4 pot – RGS4 potentiators or activators, primary screen, cell-based, HEK293 M3R inducible RGS4, calcium flux | carbachol calcium flux Fluo4; hits give low values | B-score at 10 µM | 0.92% of 310,000 active | AID 463111, 2010;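 active means B-score of the integrated calcium signal more than 4 SD below the library mean, with starting fluorescence not abnormally high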;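 further: negative B-score means reduced calcium response which marks RGS4 activation or potentiation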
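Also added: carbachol at ECmax as muscarinic agonist stimulus; Assay system: HEK293 cells with stable M3R and inducible RGS4; Timing: overnight RGS4 induction, 30 min dye load 37 °C, 20 min compound RT; Measured by: Fluo4-AM (2 µM) calcium-flux fluorescence, kinetic read.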
MrgX1 PAM – positive allosteric modulators of MrgX1, primary screen, HEK293 cells, Fluo-4 calcium flux; B-score at 10 µM; Mas-related G-protein coupled receptor member X1 (Homo sapiens), Q96LB2; 0.63% of 310,000 active; FDSS; hits give high values;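 active means plate-corrected calcium response at least 3 library SD above typical, normal starting fluorescence, not activating the receptor alone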;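 further: compound read alongside a low EC10 to EC30 dose of BAM8-22 agonist; peak minus trough fluorescence over baseline measured at the second addition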
PHOSPHO1 block – PubChem AID 1565; Phosphoethanolamine/phosphocholine phosphatase (Homo sapiens), Q8TCT1; recombinant PHOSPHO1, absorbance phosphatase assay; inhibition, % at 13.3 µM; 1.1% of 290,000 active; in the data active means inhibition above about 60%
An asterisk follows results filed as active.

CCOC(=O)CNC(=O)CSc1nc2nc(C)c(Br)cc2[nH]1 was read as MrgX1 antagonist inactive, RGS4 inh inactive, MrgX1 agonist inactive, RGS4 pot inactive, MrgX1 PAM inactive and PHOSPHO1 block 73.8*.
For Cc1ccccc1Nc1nnc(SCC(=O)NC(=O)NCc2ccco2)s1 the results were MrgX1 antagonist inactive, RGS4 inh inactive, MrgX1 agonist inactive, RGS4 pot inactive, MrgX1 PAM inactive and PHOSPHO1 block 81.6*.
Screening Cc1cc2oc(=O)cc(CN3CCCCC3)c2cc1C(C)C returned MrgX1 antagonist inactive, RGS4 inh inactive, MrgX1 agonist 50.9*, RGS4 pot inactive, MrgX1 PAM inactive and PHOSPHO1 block 0.1.
O=C1c2ccccc2C(=O)C1c1ccc(O)cc1 was read as MrgX1 antagonist inactive, RGS4 inh inactive, MrgX1 agonist inactive, RGS4 pot inactive, MrgX1 PAM inactive and PHOSPHO1 block -9.9.
CSc1nc2c(c(=O)[nH]1)C(c1ccccc1)C1=C(CC(C)(C)CC1=O)N2 (stereo not drawn) was read as MrgX1 antagonist inactive, RGS4 inh inactive, MrgX1 agonist inactive, RGS4 pot inactive, MrgX1 PAM inactive and PHOSPHO1 block 8.2.
`CCN=C1S/C(=C/c2ccc(-c3ccc(F)cc3)o2)C(=O)N1CC` gave MrgX1 antagonist inactive, RGS4 inh inactive, MrgX1 agonist inactive, RGS4 pot inactive, MrgX1 PAM inactive and PHOSPHO1 block 19.5.
Screening CCc1ccc2c(c1)c1nc(C)sc1n2CC returned MrgX1 antagonist inactive, RGS4 inh inactive, MrgX1 agonist inactive, RGS4 pot inactive, MrgX1 PAM inactive and PHOSPHO1 block 91.5*.
For CC(NC(=O)c1ccc(OC2CCN(Cc3ccccn3)CC2)cc1)c1nccs1 (stereo not drawn) the results were MrgX1 antagonist inactive, RGS4 inh inactive, MrgX1 agonist inactive, RGS4 pot inactive, MrgX1 PAM inactive and PHOSPHO1 block 22.6.
For CCOc1ccc(N=c2scc(-c3ccc(OC)cc3)n2CCO)cc1 the results were MrgX1 antagonist inactive, RGS4 inh inactive, MrgX1 agonist inactive, RGS4 pot inactive, MrgX1 PAM inactive and PHOSPHO1 block -35.3.
Screening O=c1[nH]c(/C=C/c2cccc([N+](=O)[O-])c2)c([N+](=O)[O-])c(=O)[nH]1 returned MrgX1 antagonist inactive, RGS4 inh inactive, MrgX1 agonist inactive, RGS4 pot inactive, MrgX1 PAM inactive and PHOSPHO1 block 2.6.
`S=C(NN=C1C2CC3CC(C2)CC1C3)Nc1ccccc1` gave MrgX1 antagonist inactive, RGS4 inh inactive, MrgX1 agonist inactive, RGS4 pot inactive, MrgX1 PAM inactive and PHOSPHO1 block 92.1*.
For CCCCCC(O)(CCN1CCCCC1)c1ccc(OCC)cc1 (stereo not drawn) the results were MrgX1 antagonist inactive, RGS4 inh inactive, MrgX1 agonist inactive, RGS4 pot -8.85*, MrgX1 PAM inactive and PHOSPHO1 block -5.3.
C=CCn1c(C)cc(C(=O)CSc2nnc3c(Cl)cc(Cl)cn23)c1C was read as MrgX1 antagonist inactive, RGS4 inh inactive, MrgX1 agonist inactive, RGS4 pot inactive, MrgX1 PAM inactive and PHOSPHO1 block 62.2*.
CCCCNC(=S)Nc1ccc([N+](=O)[O-])cc1 was read as MrgX1 antagonist -5.55*, RGS4 inh inactive, MrgX1 agonist inactive, RGS4 pot inactive, MrgX1 PAM inactive and PHOSPHO1 block 0.2.
CCOC(=O)Cc1cc(=O)c2cc(C)ccc2[nH]1 was read as MrgX1 antagonist inactive, RGS4 inh inactive, MrgX1 agonist inactive, RGS4 pot inactive, MrgX1 PAM inactive and PHOSPHO1 block 19.9.
Screening COc1ccc2ccccc2c1C1CC(=O)N2CN(C3CCCCC3)CSC2=C1C#N (stereo not drawn) returned MrgX1 antagonist inactive, RGS4 inh inactive, MrgX1 agonist inactive, RGS4 pot inactive, MrgX1 PAM inactive and PHOSPHO1 block 50.1.
